This note sets out measurements from ChEMBL document CHEMBL1139454, “NMR structural characterization of peptide inhibitors bound to the Hepatitis C virus NS3 protease: design of a new P2 substituent” (J Med Chem, 2004).

A word on the IC50: it is the midpoint of a concentration-inhibition curve.

One test has as its target NS3 (Hepatitis C virus, UniProt A3EZJ3). The experiment in a line: Inhibitory activity against hepatitis C virus NS3 protease. More on the design: species or system Hepacivirus hominis. An outline of the steps: (§1)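 Genotype 1b NS3–NS4A heterodimer at 1.5 nM, incubated 45 min at 23 °C with serially diluted inhibitor and 5 μM internally quenched fluorogenic substrate anthranilyl-DDIVPAbu[C(O)-O]-AMY(3-NO₂)TW-OH. Buffer was 50 mM Tris-HCl pH 8.0, 0.25 M sodium citrate, 0.01% n-dodecyl-β-D-maltoside, 1 mM TCEP. Stopped with 1 M MES pH 5.8; product fluorescence read at ex 320/em 405 nm. IC50 from Hill-model nonlinear fit of % inhibition.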

Test [1] can be described thus: Inhibitory activity against hepatitis C virus (NS3 protease. More on the design: species or system Hepacivirus hominis. An outline of the steps: as §1

Non-standard residues stand in square brackets, D forms with d. Residues, ends and D or L forms follow the SMILES beside them. Nva = CCC[C@H](N)C(=O)O

Chain of NS3 (A3EZJ3 whole entry): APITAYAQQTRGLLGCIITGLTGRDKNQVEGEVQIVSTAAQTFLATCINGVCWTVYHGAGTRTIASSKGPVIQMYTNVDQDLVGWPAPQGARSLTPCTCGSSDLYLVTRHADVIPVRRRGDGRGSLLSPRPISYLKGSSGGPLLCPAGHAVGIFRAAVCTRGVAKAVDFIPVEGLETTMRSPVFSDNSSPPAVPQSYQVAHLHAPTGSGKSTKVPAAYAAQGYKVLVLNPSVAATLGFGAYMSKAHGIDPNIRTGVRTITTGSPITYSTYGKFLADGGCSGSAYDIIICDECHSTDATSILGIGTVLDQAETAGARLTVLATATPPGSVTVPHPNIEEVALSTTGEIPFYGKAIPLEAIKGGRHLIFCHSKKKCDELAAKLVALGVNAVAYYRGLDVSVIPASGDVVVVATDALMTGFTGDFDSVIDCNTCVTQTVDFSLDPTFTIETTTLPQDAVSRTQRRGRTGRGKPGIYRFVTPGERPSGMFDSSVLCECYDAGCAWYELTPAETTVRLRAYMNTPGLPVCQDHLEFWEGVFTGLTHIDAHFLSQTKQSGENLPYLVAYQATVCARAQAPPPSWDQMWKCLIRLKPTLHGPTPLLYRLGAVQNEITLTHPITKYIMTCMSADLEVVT

Regarding `C=CC1C[C@]1(NC(=O)[C@@H]1C[C@@H](Oc2cc(-c3ccccc3)nc3ccccc23)CN1C(=O)[C@@H](NC(C)=O)C(C)C)C(=O)O` (some centres not stated), the IC50 at NS3 was found to be 3 µM. On to `CCC[C@H](NC(=O)[C@@H]1CCCN1C(=O)[C@@H](NC(=O)[C@@H](NC(=O)[C@H](CC(=O)O)NC(=O)[C@H](CC(=O)O)NC(C)=O)[C@@H](C)CC)C(C)C)C(=O)O` (Ac-DDIVP[Nva]-OH), for which, in test [1], the concentration for half-maximal inhibition (IC50) came to 150 µM. On NS3, `C=C[C@@H]1C[C@]1(NC(=O)C1CC(Oc2ccnc3ccccc23)CN1C(=O)[C@@H](NC(=O)[C@@H](NC(C)=O)C1CCCCC1)C(C)C)C(=O)O` (single isomer, unassigned) registered a half-maximal inhibitory concentration (IC50) of 0.11 µM. As to `CC(=O)N[C@H](C(=O)N[C@H](C(=O)N1CC(Oc2cccc(Br)c2)CC1C(=O)NC1(C(=O)O)CC1)C(C)C)C1CCCCC1` (single isomer, unassigned), at NS3, the IC50 turned out to be 52 µM. On the same count and under the same terms, under `CC(=O)N[C@H](C(=O)N[C@H](C(=O)N1CC(Oc2cccc(-c3ccccc3)c2)CC1C(=O)NC1(C(=O)O)CC1)C(C)C)C1CCCCC1` (single isomer, unassigned) stands 6.2 µM. Regarding `CC(=O)N[C@H](C(=O)N[C@H](C(=O)N1CC(Oc2cccc(-c3cccc([N+](=O)[O-])c3)c2)CC1C(=O)NC1(C(=O)O)CC1)C(C)C)C1CCCCC1` (single isomer, unassigned), half-maximal inhibition on NS3 (IC50) required 4 µM. The same measure, in the same setting: under `CC(=O)N[C@H](C(=O)N[C@H](C(=O)N1CC(Oc2ccnc3ccccc23)CC1C(=O)NC1(C(=O)O)CC1)C(C)C)C1CCCCC1` (single isomer, unassigned) stands 2.2 µM. Same read-out and setting: the figure for `C=C[C@@H]1C[C@]1(NC(=O)C1CC(Oc2cccc(-c3ccccc3)c2)CN1C(=O)[C@@H](NC(=O)[C@@H](NC(C)=O)C1CCCCC1)C(C)C)C(=O)O` (single isomer, unassigned) is 0.12 µM.

In turn, `CC(=O)N[C@H](C(=O)N[C@H](C(=O)N1CC(Oc2ccnc3cc(C(F)(F)F)ccc23)CC1C(=O)NC1(C(=O)O)CC1)C(C)C)C1CCCCC1` (single isomer, unassigned) returned a half-maximal inhibitory concentration (IC50) against NS3 of 8 µM. Still for that read-out and setting: under `CC(=O)N[C@H](C(=O)N[C@H](C(=O)N1CC(OCc2cccc3ccccc23)CC1C(=O)NC1(C(=O)O)CC1)C(C)C)C1CCCCC1` (single isomer, unassigned) stands 4 µM; under `CC(=O)N[C@H](C(=O)N[C@H](C(=O)N1CC(Oc2cc(-c3ccccc3)nc3ccccc23)CC1C(=O)NC1(C(=O)O)CC1)C(C)C)C1CCCCC1` (single isomer, unassigned), 0.37 µM; under `C=C[C@@H]1C[C@]1(NC(=O)C1CC(Oc2cc(-c3ccccc3)nc3ccccc23)CN1C(=O)[C@@H](NC(=O)[C@@H](NC(C)=O)C1CCCCC1)C(C)C)C(=O)O` (single isomer, unassigned), 0.013 µM.
